A selection: hits, their analogues and other compounds. The true share with any hit is near 4.6%.
TAAR1 antagonist – human TAAR1 antagonists, primary screen, Fluo-8 calcium fluorescence, CHO RD-HGA16 cells; inhibition, % at 3 µM; antagonist; 1.5% of 360,000 active; Trace amine-associated receptor 1 (Homo sapiens), Q96RJ0;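 active = inhibition above a per-plate cutoff, the mean inhibition of test compounds on that plate plus 3 SD, cut at about 49% in these data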
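Test system: RD-HGA16 CHO cells with stable hTAAR1 and Gα16 / Probe or stimulus: EC80 β-phenethylamine stimulus / Times: seeding 17-24 h prior, 75-min 37 °C, 30-min RT dye loading / Detection: Fluo-8 calcium-sensitive fluorescence / Read-out basis: % inhibition scaled between DMSO and EC80 PEA controls / Repeats: singlicate, one well per test compound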
GPR7 antagonist – GPR7 receptor antagonists, primary screen, cell-based, fluorescence, single concentration; GPR7-expressing cells, fluorescence antagonist assay; AID 1861, 2009; Neuropeptides B/W receptor type 1 (Homo sapiens), P48145; 1.1% of 290,000 active; inhibition, % at 4.4 µM; in the data active = inhibition above about 16%, passing the limit was not always enough;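 note: cells stimulated with the agonist NPW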
TAAR1 agonist – human TAAR1 agonists, primary screen, Fluo-8 calcium fluorescence, CHO RD-HGA16 cells; Trace amine-associated receptor 1 (Homo sapiens), Q96RJ0; vehicle wells 0%, saturating PEA agonist 100%; activation, % at 3 µM; 0.99% of 360,000 active; AID 624467, 2012;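 active = activation above the mean activation of all test compounds in the run plus 3 SD, cut at about 38% in these data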
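Test system: RD-HGA16 (CHO) cells co-expressing Gα16 and hTAAR1; dosing: one-point dosing at 3 µM (nominal); timing: 17-24 h seeding, 75 min 37 °C dye, 30 min RT; signal: kinetic Fluo-8 calcium fluorescence; read-out basis: % activation relative to PEA EC100 response; controls: DMSO and PEA EC100; replicates: n 1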
OX1R antag-1 – OX1R (HCRTR1) antagonists, primary screen, fluorescence, CHO/OX1R cells, Fluo-8 calcium, orexin A | Orexin/Hypocretin receptor type 1 (Homo sapiens), O43613 | Fluo-8 calcium fluorescence | inhibition, % at 5 µM | 0.43% of 330,000 active | AID 434989, 2010;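 active = inhibition above its plate's threshold, mean inhibition of all tested compounds on the plate plus 3 SD, cut at about 37% in these data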
Target sequence (O43613 whole entry, looked up): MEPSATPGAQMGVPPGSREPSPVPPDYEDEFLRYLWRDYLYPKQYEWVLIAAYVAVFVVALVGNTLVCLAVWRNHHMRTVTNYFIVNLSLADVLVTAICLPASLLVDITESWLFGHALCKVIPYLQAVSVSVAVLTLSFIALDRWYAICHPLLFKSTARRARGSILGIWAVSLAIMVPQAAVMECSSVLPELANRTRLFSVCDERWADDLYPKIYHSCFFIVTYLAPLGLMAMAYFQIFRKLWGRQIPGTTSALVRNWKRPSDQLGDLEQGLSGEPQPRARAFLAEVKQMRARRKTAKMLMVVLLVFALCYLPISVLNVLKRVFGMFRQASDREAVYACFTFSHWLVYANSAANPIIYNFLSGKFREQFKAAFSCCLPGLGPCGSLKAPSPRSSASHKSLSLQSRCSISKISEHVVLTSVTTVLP
CHO parental Ca – ATP-evoked calcium signal inhibitors, parental CHO, primary screen, counter-screen for OX1R antagonist project, cell-based, fluorescence, Fluo-8 calcium dye | parental CHO-K1, ATP-induced calcium, Fluo-8 fluorescence | inhibition, % at 5.6 µM | 0.63% of 330,000 active | AID 463079, 2010;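 active = inhibition above that plate's mean sample inhibition plus 3 SD, cut at about 26% in these data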
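Measured by: calcium-sensitive Fluo-8 fluorescence / Test system: CHO parental line / Controls: ATP-challenged DMSO wells low, unchallenged DMSO wells high / Measure: % inhibition / Compound: single nominal dose of 5.6 µM per compound / Replicates: single well per compound, no replicates / Reagent: ATP as calcium-mobilizing challenge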
OX1R antag-2 – antagonists of human orexin 1 receptor (OX1R). OX1R-expressing cells, FRET antagonist read-out. Orexin/Hypocretin receptor type 1 (Homo sapiens), O43613. AID 485270, 2010. inhibition, % at 6.6 µM. 1.8% of 330,000 active; in the data active = inhibition mostly above about 38%, no sharp cut-off; inactive = mostly below about 40%
OX1R HTRF conf – OX1R (HCRTR1) antagonists, confirmation, cell-based, HTRF. inhibition, % at 6.6 µM. OX1R-expressing cells, HTRF antagonist assay. AID 492964, 2010. 49% of 1,800 active. shares compounds with OX1R antag-2; in the data active = inhibition above about 55%;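 note: CHO cells expressing OX1R stimulated with orexin A at about EC80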
CHO-K1 HTRF – signal inhibition in parental CHO-K1 cells, counter-screen for OX1R antagonist project, cell-based, HTRF; shares compounds with OX1R antag-2; HTRF counterscreen; inhibition, % at 6.6 µM; AID 493232, 2011; 48% of 1,800 active; in the data active = inhibition above about 17%
Hits are given with their value; n = inactive; x = no result shown.

SMILES	TAAR1 antagonist	GPR7 antagonist	TAAR1 agonist	OX1R antag-1	CHO parental Ca	OX1R antag-2	OX1R HTRF conf	CHO-K1 HTRF
COc1ccccc1NC(=O)CSc1nnc(-c2ccc(NC(C)=O)cc2)n1C	n	n	n	n	n	n	x	x
NS(=O)(=O)c1ccc(N/N=C/c2ccccc2C(=O)O)c([N+](=O)[O-])c1	n	n	n	n	n	161.3	n	73.8
COc1cccc(NC(=O)c2nnn(CC(=O)Nc3cc(C)cc(C)c3)c2N)c1	n	n	n	n	n	n	x	x
CCCCCCCCN1C(=O)[C@H](CC(=O)NCc2ccc(OC)c(OC)c2)C[C@@]2(C(=O)OCC)CCCC=C12	n	x	n	x	x	x	x	x
O=[N+]([O-])c1ccc(NCCCN2CCOCC2)c([N+](=O)[O-])c1	n	n	n	n	n	170.7	n	72.3
O=C(N/N=C/C(Cl)=C\c1ccccc1)c1cccs1	n	n	n	n	n	87	62	n
Cc1ccc(S(=O)(=O)N2CCC(C(=O)NCCN3CCOCC3)CC2)cc1	n	x	n	x	x	x	x	x
O=c1c2ccccc2nc2c3ccccc3c(NCc3ccccn3)nn12	n	n	n	n	n	90.3	87.7	n
COCCOC(=O)c1c(C)n(C)c2ccc(OC(=O)c3ccco3)cc12	n	n	n	n	n	n	x	x
COc1ccc2[nH]c3c(c2c1)CCN1C(=O)N([C@@H](C)C(=O)NCc2c(F)cccc2Cl)C(=O)[C@]31C	n	n	n	n	n	n	x	x
O=C(Nc1ccc(S(=O)(=O)NCCc2ccccc2)cc1)c1ccncc1	n	n	n	n	n	n	x	x
O=C(Cc1ccccc1)Nc1ccccc1Sc1ccccc1	n	n	n	n	n	n	x	x
N#Cc1cc([N+](=O)[O-])ccc1NC(=O)COC(=O)C1CC2CCCC(C1)C2=O (centres undefined)	n	x	n	n	n	87.8	n	43.3
Cc1cc(N2CCN(CC(C)(C)O)C[C@@H]2C)ccc1N1CCN(Cc2ccccc2)[C@@H](C)C1	n	x	n	x	x	x	x	x
O=C(N=Nc1c(O)[nH]c2ccccc12)c1ccco1	n	n	n	n	n	113	99	55
Cc1ccc(/C=c2\sc3n(c2=O)CN(c2cccc(Br)c2)CN=3)o1	n	n	n	n	n	80.4	n	n
O=C1CCCC(O)=C1N=Nc1ccc2c(c1)OCO2	n	n	n	n	n	81	n	58
COc1ccc(Br)cc1/C=C/C(=O)Nc1ccc(C)cc1	n	n	n	n	n	94.6	68.5	21.6
CCNC(=O)c1ccccc1SCc1ccccc1	n	n	n	n	n	n	x	x
COCC1CCN(C(=O)c2ccc(OC3CCN(Cc4ccccn4)CC3)cc2)C1 (centres undefined)	n	n	n	n	n	n	x	x
CCn1c(/C=C/c2cc[n+](C)cc2)nc2ccccc21	n	n	n	n	n	78	n	59
Cc1c(C(=O)O)sc2nc(-c3cccs3)cc(C(F)(F)F)c12	n	n	n	n	n	78.4	n	30.1
CC(C)(Oc1ccc(F)cc1)C(=O)OCC(=O)c1ccc(S(C)(=O)=O)cc1	n	x	n	n	n	n	x	x
CCC1=NN(C(=O)c2ccc(Cl)cc2)C(O)(c2ccc(C)cc2)C1 (centres undefined)	n	n	n	x	x	x	x	x
Cc1nc(S/C(C(=O)O)=C2/C(=O)Nc3ccccc32)n[nH]1	n	n	n	n	n	78.0	n	46.1
SMILES	TAAR1 antagonist	GPR7 antagonist	TAAR1 agonist	OX1R antag-1	CHO parental Ca	OX1R antag-2	OX1R HTRF conf	CHO-K1 HTRF
Cc1ccc(NC(=O)N2N=C(c3ccc(F)cc3)CC2c2ccc(F)cc2)cc1 (centres undefined)	n	n	n	n	n	n	x	x
CC(=Nc1ccc(O)cc1)c1sc2ccccc2c1O	n	n	n	n	n	n	x	x
O=C1c2cc(S(=O)(=O)NCCO)ccc2-c2ccc(S(=O)(=O)NCCO)cc21	n	n	n	n	n	79.4	61.4	63.9
COc1ccc(N=C(N)SCc2ccccn2)cc1	n	n	n	n	n	n	x	x
COCC(C)NC(=O)c1ccc2c(c1)S(=O)(=O)c1ccccc1C2=O (centres undefined)	n	n	n	n	n	109	n	55
CC(C)OCCCNC(=O)c1ccc2c(c1)S(=O)(=O)c1ccccc1C2=O	n	n	n	n	n	85	n	41
O=C(NN1C(=O)c2ccc(-c3ccc4c(c3)C(=O)N(NC(=O)c3cccnc3)C4=O)cc2C1=O)c1cccnc1	n	n	n	n	n	92	n	33
Cc1cc(F)ccc1-c1cc(C(=O)NC2CCCCC2)[nH]n1	n	x	n	x	x	x	x	x
COc1ccc(CNC(=O)c2n[nH]c3ccccc23)cc1OC	n	n	n	n	n	n	x	x
C(=N\N1CCN(c2ccccn2)CC1)/c1ccccn1	n	n	n	n	n	n	x	x
O=C(COC(=O)c1ccc(O)cc1)Nc1cc(S(=O)(=O)N2CCOCC2)ccc1N1CCOCC1	n	x	n	x	x	x	x	x
CCOC(=O)c1c(N)n(CCOC(=O)c2cccs2)c2nc3ccccc3nc12	n	n	n	n	n	78	56	n
CC[n+]1c(/C=C/c2ccc(N(C)C)cc2)ccc2ccccc21	n	n	n	n	n	94	82	103
O=C(CN1CCN(c2ccc(O)cc2)CC1)Nc1cc([N+](=O)[O-])ccc1Cl	n	n	n	n	n	79	n	47
O=C(NCCN1CCOCC1)c1cc([N+](=O)[O-])cc([N+](=O)[O-])c1	n	n	n	n	n	78.3	n	71.9
COc1ccc(-c2nn3c(-c4ccccc4)nnc3s2)cc1	n	n	n	n	n	87.0	88.1	n
CCCc1c(C(=O)N/N=C/c2ccc(C)s2)nnn1-c1nonc1N	n	n	n	n	n	n	x	x
COC(=O)c1ccc(/C=N\NC(=O)c2c(C)nc3ccc(Cl)cn23)cc1	x	n	x	n	n	n	x	x
CN(C)c1ccc(N=Nc2nc3ccccc3n2C)cc1	n	n	n	n	n	106	107	29
COc1ccc(-c2cc(NC(=O)Cc3c(C)[nH]c4ccccc34)ccc2Nc2cccnc2)cc1OC	n	x	n	x	x	x	x	x
O=C1c2ccccc2S(=O)(=O)c2cc(C(=O)N3CCN(c4ccccc4)CC3)ccc21	n	x	n	n	n	n	x	x
Cc1cc(-n2c(=O)c(C#N)cc3c(=O)n4ccccc4nc32)no1	n	n	n	n	n	128	n	75

Bioassay records: PubChem BioAssay, The Scripps Research Institute Molecular Screening Center
